In publication PMC3228909 (Journal of medicinal chemistry, 2011):
pKi: −log10 of the molar value. “And” between values parts separate entries of the source, which are not always exact repeats. Identical values can stand only once. Like-named read-outs stand apart in the source and are kept apart here.

Experiments:
[1] = molecular target: Aβ plaques in postmortem AD brain homogenates (Homo sapiens, UniProt P05067); assay type: binding
[2] = normal mice, iv, cited from earlier work
[3] = molecular target: Aβ plaques in postmortem human brain sections (Homo sapiens, UniProt P05067); experiment: In vitro autoradiography of postmortem human brain sections; assay type: binding
How it was run: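 Frozen postmortem brains (confirmed CAA, AD, control) cut at 20 µm. Sections incubated 1 h with the 18F-labelled test compound in 40% ethanol. Washes: saturated Li2CO3 in 40% ethanol (2 min, twice), then 40% ethanol (2 min, once), then a 30 s water rinse. Dried sections exposed to film for 12–18 h; developed images digitized.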

[4] = molecular target: Aβ plaques in CAA brain sections (Homo sapiens, UniProt P05067); experiment: Thioflavin S fluorescent staining of neighboring CAA occipital brain sections
How it was run: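 Brain sections fixed in 10% neutral buffered formalin for 1 hr. Autofluorescence quenched with 0.05% KMnO4, then bleached in 0.2% K2S2O5/0.2% oxalic acid. Stained 3–5 min with 0.025% thioflavin S in 40% ethanol, differentiated in 50% ethanol. Imaged by fluorescence microscopy with a CCD digital camera.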

Aβ plaques in postmortem AD brain homogenates, sequence (P05067 672-711 limits assumed): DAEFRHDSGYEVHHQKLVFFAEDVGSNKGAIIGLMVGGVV
Aβ plaques in postmortem human brain sections, sequence (P05067 672-711 limits assumed): as above
Aβ plaques in CAA brain sections, sequence (P05067 672-711 limits assumed): as above

## CNc1ccc(/C=C/c2ccc(OCCOCCOCCOCCOCCOCC(COCCOCCOCCOCCOCCOc3ccc(/C=C/c4ccc(NC)cc4)cn3)OCCF)nc2)cc1 [Compound 8b]
[1]
  pKi: 8.49

## CNc1ccc(/C=C/c2ccc(OCCOCCOCCOCCOCCOCCOCC(COCCOCCOCCOCCOCCOCCOc3ccc(/C=C/c4ccc(NC)cc4)cn3)OCCF)nc2)cc1 [Compound 8c]
[1]
  pKi: 8.11

## CNc1ccc(/C=C/c2ccc(OCCOCCOCC[18F])nc2)cc1 [[^18F]5, [^18F]florbetapir f 18]
[2]; 2 min post injection
  Biodistribution, Blood: 3.14 ± 0.69 % dose/gram
  Biodistribution, Bone: 1.43 ± 0.09 % dose/gram
  Biodistribution, Brain (brain uptake): 7.8 % dose/gram and 7.77 ± 1.70 % dose/gram
  Biodistribution, Kidney: 10.9 ± 2.63 % dose/gram
  Biodistribution, Liver: 21.5 ± 1.07 % dose/gram
  Biodistribution, Muscle: 1.06 ± 0.39 % dose/gram
[2]; 30 min post injection
  Biodistribution, Blood: 2.80 ± 0.44 % dose/gram
  Biodistribution, Bone: 1.22 ± 0.17 % dose/gram
  Biodistribution, Brain: 1.59 ± 0.22 % dose/gram
  Biodistribution, Kidney: 6.31 ± 0.58 % dose/gram
  Biodistribution, Liver: 12.9 ± 0.72 % dose/gram
  Biodistribution, Muscle: 1.78 ± 0.34 % dose/gram
[3]; AD brain sections
  Autoradiographic labeling of brain sections: labeled intensely
[3]; healthy control (HC) brain sections
  Autoradiographic labeling of brain sections: very low labeling

## thioflavin S
[4]
  Fluorescent staining of brain sections compared with [18F]8a autoradiography: same labeling of the major blood vessels
